Data set [1] deals with Salmon testes DNA. Briefly: Covalent binding affinity to salmon DNA measured after 30 mins by UV based spectroscopic method. The class given is nucleic-acid assay. Particulars: Salmo salar. In outline:
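After 30 min room-temperature incubation with salmon sperm DNA in TE/15% glycerol buffer and 100 kDa ultrafiltration, retained complexes were washed with 30% MeOH (3× 5000g, 10 °C). Ligands were then released with 95% MeOH/1% formic acid for 20 min, refiltered, dried, taken up in MeOH, and analysed by LC-PDA-MS/MS against no-DNA controls.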

Data set [2] is described as follows: Aqueous solubility of the compound. Conditions: buffer.
A further data set deals with A673. Briefly: Antiproliferative activity against human A673 assessed as cell growth inhibition after 48 hrs by SRB assay. The class given is functional. Conditions: for CC50: read-out: LC50 (the source's name). In outline:
(§1)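 A-673 and HCC1806 cells in RPMI-1640 with 5% FBS, 37 °C, 5% CO2, used within 4 months of thaw. Cells were plated and left overnight, then exposed to compounds in DMSO (0.5% v/v final) for 48 h. SRB staining followed, with GI50 fitted by nonlinear regression, as the mean of 3 or 4 experiments ±SEM.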

The next data set concerns MDA-MB-453. Briefly: Antiproliferative activity against human MDA-MB-453 assessed as cell growth inhibition after 48 hrs by SRB assay. Format: functional. In short, it runs like this:
(§2)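 MDA-MB-231 and MDA-MB-453 cells in modified IMEM with 5% FBS and 30 μg/mL gentamicin, 37 °C, 5% CO2, used within 4 months of thaw. After overnight adherence, cells had 48 h compound treatment (DMSO 0.5% v/v final). Growth was read by SRB assay, with GI50 from nonlinear regression as the mean of 3 or 4 experiments ±SEM.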

The next data set deals with SJRH30. The data set is described as follows: Antiproliferative activity against human SJRH30 assessed as cell growth inhibition after 48 hrs by SRB assay. The class given is functional. In short, it runs like this: (§3)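 HCC1937, HCC70 and SJCRH30 cells in RPMI-1640 with 10% FBS and 50 μg/mL gentamicin, 37 °C, 5% CO2, used within 4 months of thaw. Plated cells adhered overnight before 48 h compound exposure (DMSO 0.5% v/v final). Read-out was SRB, with GI50 by nonlinear regression from 3 or 4 experiments ±SEM.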

Another data set relates to HCC1937. Briefly: Antiproliferative activity against human HCC1937 assessed as cell growth inhibition after 48 hrs by SRB assay. Format: functional. In short, it runs like this: as §3
The test system of another data set is HCC70. Briefly: Antiproliferative activity against human HCC70 assessed as cell growth inhibition after 48 hrs by SRB assay. The class given is functional. Conditions: for CC50: read-out: LC50 (the source's name). In short, it runs like this:
as §3

Another data set has as its system HCC1806. The data set is described as follows: Antiproliferative activity against human HCC1806 assessed as cell growth inhibition after 48 hrs by SRB assay. The class given is functional. Conditions: for CC50: read-out: LC50 (the source's name). In short, it runs like this:
as §1

Another data set concerns MDA-MB-231. Briefly: Antiproliferative activity against human MDA-MB-231 assessed as cell growth inhibition after 48 hrs by SRB assay. Format: functional. Conditions: for CC50: read-out: LC50 (the source's name). In outline:
as §2

Data set [3] deals with Salmon testes DNA. The data set is described as follows: Binding affinity to salmon DNA groove measured after 30 mins by UV based spectroscopic method. The class given is nucleic-acid assay. Particulars: Salmo salar. In short, it runs like this:
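Compounds (typically 5–50 μg) in 200 μL water/MeOH were added to 400 μL salmon sperm DNA stock (1 mg/mL in 10 mM Tris, 1 mM EDTA, pH 8.0, 15% glycerol) and incubated 30 min at room temperature. Samples were ultrafiltered (100 kDa, 5000g, 10 °C), and filtrate peak areas (UV 254 nm, LC-PDA-MS/MS) were compared with no-DNA buffer controls.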

The text below walks through data of ChEMBL document CHEMBL4828701, “An Integrated Strategy for the Detection, Dereplication, and Identification of DNA-Binding Biomolecules from Complex Natural Product Mixtures” (J Nat Prod, 2021).

Structures are written as SMILES. Calls of active or inactive are those of the source. No cut-off for these calls is given here.

As for `O=NN(CCCl)C(=O)NCCCl` [CARMUSTINE], the outcome in the data set on Salmon testes DNA [1] was Active. Besides, the solubility result in data set [2] is recorded as “Insoluble”.
Turning to `Cc1c2ccncc2c(C)c2c1[nH]c1ccccc12` [ELLIPTECINE], the solubility result in data set [2] was “Insoluble”.
Turning to `CN(C)CCN(Cc1cccs1)c1ccccn1` [METHAPYRILENE], the solubility entry in data set [2] is on record as “Insoluble”.
Regarding `COc1ccc2cc1Oc1ccc(cc1)C[C@H]1c3c(cc4c(c3Oc3cc5c(cc3OC)CCN(C)[C@@H]5C2)OCO4)CCN1C` [CEPHARANTHINE], the GI50 in the data set on A673 worked out at 4.5 µM; in the data set with MDA-MB-453 it was 5.5 µM; with SJRH30, 3.8 µM; in the data set with HCC1937, 6 µM; in the data set on HCC70, 5.8 µM; with HCC1806, 7.2 µM. The GI50 in the data set with MDA-MB-231 amounted to 5.3 µM. Also, the TGI in the data set with A673 was found to be 5.8 µM; with MDA-MB-453, 7.8 µM; with SJRH30 it was 5.7 µM; with HCC1937, 14 µM; in the data set with HCC70, 9.6 µM; in the data set on HCC1806, 12 µM. Moreover, the TGI in the data set with MDA-MB-231 was 7.7 µM. The CC50 in the data set on A673 worked out at 7.5 µM; in the data set on HCC70, 17 µM; in the data set on HCC1806 it was 19 µM; in the data set on MDA-MB-231, 12 µM.
With `COc1ccc2cc1Oc1ccc(cc1)C[C@H]1c3cc(c(OC)cc3CCN1C)Oc1c(OC)c(OC)cc3c1[C@H](C2)N(C)CC3` [FANCHININ], the GI50 worked out at 4 µM with A673; 3.3 µM with MDA-MB-453; 3 µM in the data set on SJRH30; 4.2 µM in the data set with HCC1937; 3.4 µM in the data set on HCC70; 5.1 µM in the data set on HCC1806. Besides, in the data set on MDA-MB-231, the GI50 was 5 µM. The TGI was found to be 6 µM with A673; 4.8 µM in the data set with MDA-MB-453; 4.3 µM in the data set with SJRH30; 10 µM with HCC1937; 5.9 µM with HCC70; 8.5 µM in the data set with HCC1806. Besides, the total growth inhibition concentration (TGI) with MDA-MB-231 stood at 7.4 µM. Besides, the CC50 was 8.9 µM with A673, 11 µM in the data set with HCC70, 15 µM in the data set with HCC1806 and 12 µM in the data set on MDA-MB-231.
For the compound `NC[C@@H]1O[C@H](O[C@H]2[C@@H](O)[C@H](O[C@@H]3[C@@H](O)[C@H](N)C[C@H](N)[C@H]3O[C@H]3O[C@H](CN)[C@@H](O)[C@H](O)[C@H]3N)O[C@@H]2CO)[C@H](N)[C@@H](O)[C@@H]1O` [FRAMYCETIN], the outcome in the data set with Salmon testes DNA [3] was Active. Further, the solubility entry in data set [2] is recorded as “Soluble”.
As to `COc1cc2c(cc1O)[C@@H](Cc1ccc(O)c(Oc3ccc(C[C@@H]4c5cc(OC)c(OC)cc5CCN4C)cc3)c1)N(C)CC2` [DARUISOLINE], the GI50 was 9.2 µM with A673; 9 µM with MDA-MB-453; 3.7 µM in the data set with SJRH30; 6.9 µM with HCC1937; 8.8 µM with HCC70; 17 µM in the data set with HCC1806. Further, the GI50 in the data set on MDA-MB-231 stood at 13 µM. Also, the TGI in the data set on A673 stood at 13 µM; with MDA-MB-453, 14 µM; in the data set with SJRH30 it was 6 µM; with HCC1937, 11 µM; with HCC70, 13 µM; with HCC1806 it was 27 µM. Further, the TGI in the data set on MDA-MB-231 was 19 µM. For the same compound, the CC50 turned out to be 19 µM in the data set on A673, 19 µM with HCC70, 41 µM with HCC1806 and 30 µM with MDA-MB-231.
With `Nc1c2ccccc2nc2ccccc12` [AMINACRINE], the solubility result in data set [2] is given as “Insoluble”.
With `N[C@@H](Cc1ccc(N(CCCl)CCCl)cc1)C(=O)O` [MELPHALAN], the result with Salmon testes DNA [1] was Active. In addition, the solubility result in data set [2] is “Insoluble”.
